Results: ChEMBL document CHEMBL1125740, “Heterocyclic quinones. 17. A new in vivo active antineoplastic drug: 6,7-bis(1-aziridinyl)-4-[[3-(N,N-dimethylamino)propyl]amino]-5,8- quinazolinedione” (J Med Chem, 1991)
Where “and” joins values, the source holds several entries; their conditions need not be identical. Equal entries are not always repeated.

Experiments:
L1210 [1] = assay: Compound was evaluated in vivo for antitumor activity after intraperitoneal administration against L1210(935) for total dose at an optimal dose of 0.2 mg/kg/injection at 1-4 day schedule.; assay type: functional, Mus musculus
In short: (§1)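 L1210 leukemia, maintained in DBA/2 mice, was given ip as 10⁵ cells on day 0 to F1 hybrid or strain-of-origin mice over 18 g, in groups of 8. Dosing was ip from day 1, and mortality was checked daily. Median day of death counts dying mice only. %ILS = 100×(treated − control median day of death)/control median. Tumor-free survivors were counted on day 60. Weight change is g/mouse at nadir.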

P388 [2] = assay: Compound was evaluated in vivo for antitumor activity after intraperitoneal administration against P388/L-PAM(14) for change in body weight at an optimal dose of 0.5 mg/kg/injection at 1,4,7,11 day schedule.; assay type: functional, Mus musculus
L1210 [3] = assay: Compound was evaluated in vivo for antitumor activity after intraperitoneal administration against L1210(935)for change in body weight at an optimal dose of 0.2 mg/kg/injection at 1-4 day schedule.; assay type: functional, Mus musculus; in short: as §1
P388 [4] = assay: Compound was evaluated in vivo for antitumor activity after intraperitoneal administration against P388/L-PAM(14) for mortality range at an optimal dose of 0.1 mg/kg/injection at 1,2,3,4 day schedule.; assay type: functional, Mus musculus
P388 [5] = assay: Compound was evaluated in vivo for antitumor activity after intraperitoneal administration against P388/L-PAM(14) for % increase in life span at an optimal dose of 0.5 mg/kg/injection at 1,4,7,11 day schedule.; assay type: functional; conditions: Mus musculus, P388, ip
L1210 [6] = assay: Compound was evaluated in vivo for antitumor activity after intraperitoneal administration against L1210(935) for total dose at an optimal dose of 0.5 mg/kg/injection at 1,4,7,11day schedule.; assay type: functional, Mus musculus; in short: as §1
B16 [7] = assay: Compound was evaluated in vivo for antitumor activity against B16 melanoma 1 after injecting the compound intravenously for median tumor burden; assay type: functional, Mus musculus
B16 [8] = assay: Compound was evaluated in vivo for antitumor activity against B16 melanoma 1 after injecting the compound intravenously for total dose.; assay type: functional, Mus musculus
B16 [9] = assay: Compound was evaluated in vivo for antitumor activity against B16 melanoma after injecting the compound intravenously for change in body weight.; assay type: functional, Mus musculus
In short: (§2)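 30-60 mg tumor fragments implanted sc by trocar on day 0 into C57Bl/6-derived hosts (B16) or C3H/He-derived hosts (16/C). Drug given iv on days 6, 9 and 13 (B16) or 6, 9 and 12 (16/C), 10 mice per group. Tumors measured by caliper. T/C % taken from median tumor burden of treated vs control groups on day 15 (B16) or day 14 (16/C). Body weight change per mouse recorded at nadir.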

[10] = Compound was evaluated in vivo for antitumor activity against mammary adenocarcinoma 16/C after injecting the compound intravenously for total dose.; assay type: functional, Mus musculus; in short: as §2
P388 [11] = assay: Compound was evaluated in vivo for antitumor activity after intraperitoneal administration against P388/L-PAM(14) for change in body weight at an optimal dose of 0.25 mg/kg/injection at 1,4,7,11 day schedule.; assay type: functional, Mus musculus
P388 [12] = assay: Compound was evaluated in vivo for antitumor activity after intraperitoneal administration against P388 (1313) for mortality range at an optimal dose of 1 mg/kg/injection; assay type: functional, Mus musculus
[13] = Compound was evaluated in vivo for antitumor activity against Glasgow osteogenic sarcoma after injecting the compound intravenously for percent T/C (value in parentheses indicates the day of evaluation); assay type: functional, Mus musculus
P388 [14] = assay: Compound was evaluated in vivo for antitumor activity after intraperitoneal administration against P388/L-PAM(14) for % increase in life span at an optimal dose of 1 mg/kg/injection; assay type: functional; conditions: Mus musculus, P388, ip
[15] = Compound was evaluated in vivo for antitumor activity against colon adenocarcinoma 38 after injecting the compound intravenously for optimal dose; assay type: functional, Mus musculus
L1210 [16] = assay: Compound was evaluated in vivo for antitumor activity after intraperitoneal administration against L1210(935)for % increase in life span at an optimal dose of 0.4 mg/kg/injection at 1-4 day schedule.; assay type: functional; conditions: Mus musculus, L1210, ip; in short: as §1
P388 [17] = assay: Compound was evaluated in vivo for antitumor activity after intraperitoneal administration against P388 (1313) for median day of death at an optimal dose of 0.5 mg/kg/injection; assay type: functional, Mus musculus
P388 [18] = assay: Compound was evaluated in vivo for antitumor activity after intraperitoneal administration against P388 (1313) for change in body weight at an optimal dose of 0.5 mg/kg/injection; assay type: functional, Mus musculus
P388 [19] = assay: Compound was evaluated in vivo for antitumor activity after intraperitoneal administration against P388/L-PAM(12) for mortality range at an optimal dose of 0.75 mg/kg/injection; assay type: functional, Mus musculus
P388 [20] = assay: Compound was evaluated in vivo for antitumor activity after intraperitoneal administration against P388 (1303) for change in body weight at an optimal dose of 0.75 mg/kg/injection; assay type: functional, Mus musculus
P388 [21] = assay: Compound was evaluated in vivo for antitumor activity after intraperitoneal administration against P388/L-PAM(14) for median day of death at an optimal dose of 1 mg/kg/injection; assay type: functional, Mus musculus
P388 [22] = assay: Compound was evaluated in vivo for antitumor activity after intraperitoneal administration against P388/L-PAM(14) for % increase in life span at an optimal dose of 0.5 mg/kg/injection at one day schedule.; assay type: functional; conditions: Mus musculus, P388, ip, 24 h
L1210 [23] = assay: Compound was evaluated in vivo for antitumor activity after intraperitoneal administration against L1210(935) for tumor free survivors at an optimal dose of 0.1 mg/kg/injection at 1-4 day schedule.; assay type: functional, Mus musculus; in short: as §1
P388 [24] = assay: Compound was evaluated in vivo for antitumor activity after intraperitoneal administration against P388/L-PAM(14) for median day of death at an optimal dose of 0.1 mg/kg/injection at 1,2,3,4 day schedule.; assay type: functional, Mus musculus
[25] = Compound was evaluated in vivo for antitumor activity against Glasgow osteogenic sarcoma after injecting the compound intravenously for optimal dose; assay type: functional, Mus musculus
In short: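 Glasgow osteogenic sarcoma in C57Bl/6-derived hosts: 30-60 mg fragments implanted sc by trocar on day 0. Drug given iv on days 3, 6 and 9, 7 mice per group. Tumors measured by caliper. Median tumor burden recorded on day 10. Body weight change per mouse recorded at nadir. Toxicity-related deaths counted.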

L1210 [26] = assay: Compound was evaluated in vivo for antitumor activity after intraperitoneal administration against L1210(935)for % increase in life span at an optimal dose of 0.1 mg/kg/injection at 1-4 day schedule.; assay type: functional; conditions: Mus musculus, L1210, ip; in short: as §1
P388 [27] = assay: Compound was evaluated in vivo for antitumor activity after intraperitoneal administration against P388/L-PAM(14) for median day of death at an optimal dose of 0.4 mg/kg/injection at 1,2,3,4 day schedule.; assay type: functional, Mus musculus
P388 [28] = assay: Compound was evaluated in vivo for antitumor activity after intraperitoneal administration against P388/L-PAM(14) for median day of death at an optimal dose of 0.25 mg/kg/injection at 1,4,7,11 day schedule.; assay type: functional, Mus musculus
B16 [29] = assay: Compound was evaluated in vivo for antitumor activity against […] B16 melanoma 1 after injecting the compound intravenously for optimal dose; assay type: functional, Mus musculus

With `CN(C)CCCNc1ncnc2c1C(=O)C(N1CC1)=C(N1CC1)C2=O` as the compound, how does the Total dose (L1210 [1]) read?
The Total dose was 0.8 mg/kg.

What about the “Change in body weight” value (P388 [2]) of the same compound?
The value was 0.7 g mouse-1.

What about the “Change in body weight” value (L1210 [3]) of the same compound?
Its value is 0.4 g mouse-1.

What about the Mortality (P388 [4]) of the same compound?
Its Mortality is 21 days.

And the ILS at 0.5 mg/kg (P388 [5])?
Its ILS at 0.5 mg/kg is 61%.

What about the Total dose (L1210 [6]) of the same compound?
The Total dose was 2 mg/kg.

And the Tumor burden (B16 [7])?
Its Tumor burden is 27.8.

And the Total dose (B16 [8])?
The Total dose was 1.8 mg/kg.

What about the “Change in body weight” value (B16 [9]) of the same compound?
The value was 0.9 g mouse-1 and 0.8 g mouse-1.

And the Total dose [10]?
Its Total dose is 1.2 mg/kg and 0.6 mg/kg.

What about the “Change in body weight” value (P388 [11]) of the same compound?
Its value is 0.9 g mouse-1.

What about the Mortality (P388 [12]) of the same compound?
Its Mortality is 24 days.

What about the T/C [13] of the same compound?
Its T/C is 0%.

What about the ILS at 1 mg/kg (P388 [14]) of the same compound?
The ILS at 1 mg/kg was 36%.

And the Optimal dose [15]?
Its Optimal dose is 0.25 mg/kg.

And the ILS at 0.4 mg/kg (L1210 [16])?
Its ILS at 0.4 mg/kg is 27%.

And the “Median day of death” value (P388 [17])?
Its value is 25.

What about the “Change in body weight” value (P388 [18]) of the same compound?
The value was 0 g mouse-1.

And the Mortality (P388 [19])?
Its Mortality is 19.

And the “Change in body weight” value (P388 [20])?
Its value is 3.2 g mouse-1.

And the “Median day of death” value (P388 [21])?
The value was 19.

And the ILS at 0.5 mg/kg (P388 [22])?
The ILS at 0.5 mg/kg was 28%.

And the Survivors (L1210 [23])?
The Survivors was 0.

And the “Median day of death” value (P388 [24])?
The value was 14.

And the Optimal dose [25]?
Its Optimal dose is 0.36 mg/kg.

What about the ILS at 0.1 mg/kg (L1210 [26]) of the same compound?
Its ILS at 0.1 mg/kg is 27%.

What about the “Median day of death” value (P388 [27]) of the same compound?
The value was 20.

What about the “Median day of death” value (P388 [28]) of the same compound?
The value was 16.5.

What about the Optimal dose (B16 [29]) of the same compound?
The Optimal dose was 0.2 mg/kg.
